# Laboratory results from ChEMBL document CHEMBL4825662 (J Med Chem, 2021).
# Activity calls are given as the source filed them. The rule behind the calls is not given here.
# Legend:
# [1] = Half life in Sprague-Dawley rat at 50 mg/kg, po measured after 0.02 to 24 hrs by UHPLC-TOF method; conditions: in vivo
# [2] = Intrinsic clearance in rat hepatocytes at 3 uM assessed per million cells measured up to 60 mins by LC-MS/MS analysis; assay type: ADME, cell-based, Hepatocyte; conditions: read-out: CLH
# [3] = Tmax in Sprague-Dawley rat at 10 mg/kg, po measured after 0.02 to 24 hrs by UHPLC-TOF method; assay type: ADME, organism-based; conditions: in vivo, 10 mg/kg, time 0.02-24 hrs
# [4] = Tmax in Beagle dog at 3 mg/kg, […] by UHPLC-TOF method; assay type: ADME, organism-based, Canis lupus familiaris; conditions: in vivo, po
# [5] = Half life in Sprague-Dawley rat at 1 mg/kg, iv measured after 0.02 to 24 hrs by UHPLC-TOF method; assay type: ADME, organism-based; conditions: in vivo, time 0.02-24 hrs
# [6] = Half life in Beagle dog hepatocytes at 3 uM assessed per million cells measured up to 60 mins by LC-MS/MS analysis; assay type: ADME, cell-based, Canis lupus familiaris, Hepatocyte
# [7] = Half life in human liver microsomes preincubated followed by NADPH addition and measured up to 45 mins by LC-MS/MS analysis; assay type: ADME, Microsome
# [8] = Thermodynamic solubility in PBS at 1 to 100 uM at pH 7.4 by HPLC-UV method; assay type: physicochemical; conditions: dose 1-100 µM, read-out: Therm_solubility
# [9] = Half life in Beagle dog at 0.3 mg/kg, iv measured after 0.03 to 24 hrs by UHPLC-TOF method; assay type: ADME, organism-based, Canis lupus familiaris; conditions: in vivo, time 0.03-24 hrs
# Summary of the method: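 Dogs dosed IV as a suspension of amorphous solid. Serial blood at 2, 5, 15 min and 1, 2, 4, 8, 12, 24 h into heparinized tubes, centrifuged at 4 °C for 10 min at 3000g. Plasma snap-frozen and stored at −20 °C, then analysed by UHPLC-TOF.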
# Human orthopneumovirus [10] = experiment: Antiviral activity against Respiratory syncytial virus A by Plaque reduction assay; assay type: functional, organism-based
# Summary of the method: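 RSV A and B laboratory strains and low-passage clinical isolates were used to infect Vero or HepG2 cultures for 48 h with compound at 0.01 nM to 100 μM. Plaques were then detected by immunostaining.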
# [11] = test system: Respiratory syncytial virus; experiment: Antiviral activity against Respiratory syncytial virus Memphis 37b infected in human HEp2 cells assessed as drug resistance by measuring fold change in EC50 treated over 10 serial passages by plaque assay relative to control; assay type: functional, HEp-2
# Salmonella typhimurium = experiment: Genotoxicity in Salmonella typhimurium by Ames test; assay type: functional, organism-based; conditions: Salmonella enterica subsp. enterica serovar Typhimurium
# [12] = Induction of toxicity in human at 175 to 350 mg; conditions: dose 175-350 mg
# [13] = Tmax in Sprague-Dawley rat at 50 mg/kg, po measured after 0.02 to 24 hrs by UHPLC-TOF method; assay type: ADME, organism-based; conditions: in vivo, time 0.02-24 hrs
# [14] = Cmax in Sprague-Dawley rat at 5 mg/kg, po administered via gavage measured after 0.02 to 24 hrs by tandem liquid chromatography/mass spectrometry; assay type: ADME, organism-based; design: route oral, dose 5 mg/kg, time upper 24 hrs, time lower 0.02 hrs; conditions: in vivo
# Summary of the method: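 Male Sprague–Dawley rats weighing 200–250 g, 3 per route, were used. The i.v. bolus was 1 mg/kg at 1 mg/mL in 40:60 dimethylacetamide/saline. Oral gavage doses were 5 or 10 mg/kg at 5 mg/mL in 1% methyl cellulose with 0.1% Tween 80. Heparinized blood was taken at 0.02–24 h (ten time points). Plasma was analyzed by LC-MS/MS after acetonitrile precipitation.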
# [15] = Oral bioavailability in Beagle dog at 3 mg/kg measured after 0.03 to 24 hrs by UHPLC-TOF method; assay type: ADME, organism-based, Canis lupus familiaris; conditions: Beagle, in vivo, time 0.03-24 hrs
# Summary of the method: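 Dogs examined by a veterinary surgeon before each session, fed 2 h post-dose, water ad libitum, dosed as amorphous-solid suspension. Serial blood into heparinized tubes, centrifuged at 4 °C for 10 min at 3000g; plasma snap-frozen at −20 °C. IV sampling 2 min–24 h, oral 15 min–24 h. Plasma analysed by UHPLC-quadrupole-TOF MS.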
# Human orthopneumovirus [16] = experiment: Antiviral activity against Respiratory syncytial virus A Memphis 37b infected in human assessed as reduction in AUC of total symptom score at 200 to 350 mg administered twice daily administered for 5 days; assay type: functional, organism-based; conditions: dose 200-350 mg, time 5.0 day
# Summary of the method: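 Phase 2a challenge study in healthy adults aged 18–45 with low serum RSV-specific antibodies, inoculated on day 0 with about 4 log10 PFU RSV-A Memphis 37b. After infection was confirmed, subjects were randomised to three equal groups: drug at 200 or 350 mg, or placebo, twice daily for 5 days. Read-out was AUC of total symptom score versus placebo.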
# Rattus norvegicus = species on record: Rattus norvegicus; experiment: Toxicity in rat by micronucleus test; assay type: functional, organism-based
# Human orthopneumovirus [17] = experiment: Antiviral activity against Respiratory syncytial virus A2 infected in Balb/C mouse assessed as reduction in viral titers in lung homogenates at 50 mg/kg, po treated 2 hrs prior to viral infection followed by compound redosing at 24 hrs and measured after 5 days post infection by plaque assay relative to control; assay type: functional, human respiratory syncytial virus; design: scale not given: the % may be the effect or the level left
# Summary of the method: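 Female Balb/C mice aged 7–8 weeks, 6 per group, received two oral doses 2 h before and 24 h after intranasal inoculation with 5 × 10⁶ pfu of RSV A2. Mice were euthanized on day 5. Lung homogenate titers were determined by plaque assay on Vero cells and expressed as a percentage of the control group.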
# [18] = test system: Respiratory syncytial virus; experiment: Antiviral activity against Respiratory syncytial virus Memphis 37b infected in human HEp2 cells treated over 10 serial passages by plaque assay; assay type: functional, organism-based; conditions: HEp-2
# [19] = Oral bioavailability in Sprague-Dawley rat at 10 mg/kg administered via gavage measured after 0.02 to 24 hrs by tandem liquid chromatography/mass spectrometry; assay type: ADME, organism-based; conditions: in vivo, time 0.02-24 hrs
# Summary of the method: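 Male Sprague–Dawley rats (200–250 g), 3 per route. IV bolus at 1 mg/kg, 1 mg/mL in 40:60 dimethylacetamide/saline; oral gavage at 5 or 10 mg/kg, 5 mg/mL in 1% methyl cellulose, 0.1% Tween 80 in water. Serial blood at 0.02–24 h (ten points) into heparin, spun at 4 °C, plasma frozen; acetonitrile protein precipitation, ESI LC-MS/MS with matrix curve and internal standards.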
# [20] = test system: Respiratory syncytial virus; experiment: Antiviral activity against Respiratory syncytial virus Memphis 37b infected in human HEp2 cells by plaque assay; assay type: functional, organism-based; conditions: HEp-2
# [21] = Tmax in CD1 mouse at 10 mg/kg, po measured after 0.083 to 24 hrs by UHPLC-TOF method; assay type: ADME, organism-based; conditions: in vivo, time 0.083-24 hrs
# Summary of the method: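 Male CD-1 mice, acclimatized and individually housed, dosed IV and PO as amorphous-solid suspension. Terminal cardiac-puncture blood into heparinized tubes on wet ice, centrifuged at 4 °C within 15 min; plasma snap-frozen at −20 °C. IV arm sampled 2 min–24 h, oral arm 5 min–24 h. Plasma analysed by UHPLC-quadrupole-TOF MS.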
# [22] = Cmax in CD1 mouse at 10 mg/kg, po measured after 0.083 to 24 hrs by UHPLC-TOF method; assay type: ADME, organism-based; design: route oral, time 0.083-24 hrs, dose 10 mg/kg; conditions: in vivo
# [23] = Cmax in Beagle dog at 3 mg/kg, po measured after 0.03 to 24 hrs by UHPLC-TOF method; assay type: ADME, organism-based, Canis lupus familiaris; design: route oral, dose 3 mg/kg, time 0.03-24 hrs; conditions: in vivo
# [24] = Half life in rat hepatocytes at 3 uM measured up to 60 mins by LC-MS/MS analysis; assay type: ADME, cell-based, Hepatocyte
# [25] = Cytotoxicity against human Hep2 cells; assay type: cell-based; conditions: HEp-2 cells
# Summary of the method: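 Hep2 cells were cultured in parallel with the plaque assays at compound concentrations of 0.01 nM to 100 μM. Viability was read by MTT, CellTox green or CellTiter-Glo.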
smiles,measurement,setting,value
NCc1ccc2c(c1)nc(CN1C(=O)C3(CC3)c3ccc(F)cc31)n2CCCC(F)(F)F [SISUNATOVIR],half-life,[1],5.9 h
same,hepatocyte CLint at 3 µM,[2],14.8 µL/min/1e6 cells
same,Tmax,[3],2.7 h
same,Tmax,[4],4 h
same,half-life,[5],1.8 h
same,half-life at 3 µM,[6],9.67 h
same,half-life,[7],0.533 h
same,solubility thermodynamic,[8],417 µM
same,half-life,[9],12.3 h
same,IC50,Human orthopneumovirus [10],1.4 nM
same,fold change (FC),[11],76
same,Activity,Salmonella typhimurium,Not toxic
same,Activity,[12],Non-Toxic
same,Tmax,[13],5.3 h
same,Cmax,[14],74.2 ng/mL
same,bioavailability,[15],44.2%
same,Activity,Human orthopneumovirus [16],Active
same,Activity,Rattus norvegicus,Not toxic
same,Activity,Human orthopneumovirus [17],98%
same,EC50,[18],89 nM
same,bioavailability,[19],102%
same,EC50,[20],1.18 nM
same,Tmax,[21],2 h
same,Cmax,[22],224 ng/mL
same,Cmax,[23],82.4 ng/mL
same,half-life at 3 µM,[24],1.55 h
same,CC50,[25],> 20000 nM
